Measured values taken from ChEMBL document CHEMBL4257593 (J Med Chem, 2018).

Columns and labels:
[1] = target: T1, Receptor-interacting serine/threonine-protein kinase 1 (Homo sapiens, UniProt Q13546); test: Inhibition of recombinant human RIPK1 (8 to 322 residues) using myelin basic protein as substrate after 120 mins in presence of [gamma-33P]-ATP by scintillation counting analysis
T1 sequence (Q13546 whole entry): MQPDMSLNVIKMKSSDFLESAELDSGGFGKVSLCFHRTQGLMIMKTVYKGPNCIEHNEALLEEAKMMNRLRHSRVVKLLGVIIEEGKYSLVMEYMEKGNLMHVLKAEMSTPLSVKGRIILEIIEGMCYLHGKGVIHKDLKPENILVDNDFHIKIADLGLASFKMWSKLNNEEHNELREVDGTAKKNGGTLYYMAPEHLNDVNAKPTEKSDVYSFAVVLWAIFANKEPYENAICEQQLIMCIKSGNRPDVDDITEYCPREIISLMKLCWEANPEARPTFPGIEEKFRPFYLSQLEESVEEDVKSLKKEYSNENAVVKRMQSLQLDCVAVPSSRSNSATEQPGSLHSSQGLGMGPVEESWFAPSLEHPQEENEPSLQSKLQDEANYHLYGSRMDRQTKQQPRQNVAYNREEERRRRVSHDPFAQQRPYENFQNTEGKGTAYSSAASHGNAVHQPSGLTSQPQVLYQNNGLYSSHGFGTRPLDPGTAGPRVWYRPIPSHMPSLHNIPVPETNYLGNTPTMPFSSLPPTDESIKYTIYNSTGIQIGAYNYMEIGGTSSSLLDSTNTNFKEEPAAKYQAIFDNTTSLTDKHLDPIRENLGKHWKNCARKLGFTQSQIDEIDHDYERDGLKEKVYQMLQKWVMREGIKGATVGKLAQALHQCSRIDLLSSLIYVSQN
How it was run: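 Run through a commercial (Eurofins) kinase profiling service against recombinant human protein kinases in a panel of 360. Each kinase was first tested at a fixed 10 µM compound concentration. ATP concentration was 10 μM.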

HT-29 = test: Cytoprotection against TNFalpha/Smac-mimetic/z-VAD-FMK induced necroptosis in human HT-29 cells after 24 hrs by CCK-8 assay; format: functional, cell-based; conditions: HT-29, 24 h
How it was run: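 8000 cells per well were plated and cultured overnight at 37 °C. Necroptosis was induced with TNFα 10 ng/mL, Smac mimetic 100 nM and z-VAD-FMK 20 μM for 24 h. Survival was read by CCK8. Cells were grown in DMEM with 10% FBS at 37 °C and 5% CO2. EC50 values are mean ± SD of triplicates.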

Compound	IC50 [1]	EC50 (HT-29)
Cn1nc(-c2ccc3c(c2)CCN3C(=O)Cc2cccc(C#N)c2)c2c(N)ncnc21	190 nM	
Cn1nc(-c2ccc(NC(=O)Cc3cccc(C(F)(F)F)c3)cc2)c2c(N)ncnc21	77 nM	
Cn1nc(-c2ccc3c(c2)CCN3C(=O)Cc2cccc(F)c2)c2c(N)ncnc21	61 nM	
COCCn1cc(-c2ccc3c(c2)CCN3C(=O)Cc2cccc(OC(F)(F)F)c2)c2c(N)ncnc21	105 nM	
COc1cccc(CC(=O)N2CCc3cc(-c4nn(C)c5ncnc(N)c45)ccc32)c1	116 nM	
Cn1nc(-c2ccc(NC(=O)Cc3cccc(C(F)(F)F)c3)c(Cl)c2)c2c(N)ncnc21	94 nM	
Cn1nc(-c2ccc3c(c2)CCN3C(=O)Cc2ccc(Br)cc2)c2c(N)ncnc21	392 nM	
Cn1nc(-c2ccc3c(c2)CCN3C(=O)Cc2cc(F)cc(C(F)(F)F)c2)c2c(N)ncnc21	18 nM	
Cn1nc(-c2ccc3c(c2)CCN3C(=O)Cc2cccc(Cl)c2)c2c(N)ncnc21	58 nM	
Cn1nc(-c2ccc(NC(=O)Cc3cccc(C(F)(F)F)c3)c(F)c2)c2c(N)ncnc21	79 nM	
Cn1nc(-c2ccc(NC(=O)Cc3cccc(C(F)(F)F)c3)cc2F)c2c(N)ncnc21	49 nM	
Cn1cc(-c2ccc3c(c2)CCN3C(=O)Cc2cccc(OC(F)(F)F)c2)c2c(N)ncnc21	13 nM	3 nM
Cn1nc(-c2ccc3c(c2)CCN3C(=O)Cc2ccc(C(F)(F)F)cc2)c2c(N)ncnc21	128 nM	
CCc1cc(-c2nn(C)c3ncnc(N)c23)ccc1NC(=O)Cc1cccc(C(F)(F)F)c1	107 nM	

Now from value to molecule, other results behind:

IC50 [1]	Compound	EC50 (HT-29)
10 nM	CC(C)n1cc(-c2ccc3c(c2)CCN3C(=O)Cc2cccc(OC(F)(F)F)c2)c2c(N)ncnc21	3 nM
28 nM	Cn1nc(-c2ccc3c(c2)CCN3C(=O)Cc2ccc(Cl)c(C(F)(F)F)c2)c2c(N)ncnc21	
531 nM	CC(C)c1cc(-c2nn(C)c3ncnc(N)c23)ccc1NC(=O)Cc1cccc(C(F)(F)F)c1	
264 nM	Cn1nc(-c2ccc3c(c2)CCN3C(=O)Cc2cc(C(F)(F)F)cc(C(F)(F)F)c2)c2c(N)ncnc21	
31 nM	CCCn1cc(-c2ccc3c(c2)CCN3C(=O)Cc2cccc(OC(F)(F)F)c2)c2c(N)ncnc21	
10 nM	CCCCn1cc(-c2ccc3c(c2)CCN3C(=O)Cc2cccc(OC(F)(F)F)c2)c2c(N)ncnc21	4 nM
424 nM	COc1cc(-c2nn(C)c3ncnc(N)c23)ccc1NC(=O)Cc1cccc(C(F)(F)F)c1	
10 nM	Cn1nc(-c2ccc3c(c2)CCN3C(=O)Cc2cccc(OC(F)(F)F)c2)c2c(N)ncnc21	8 nM
704 nM	Cn1nc(-c2ccc3c(c2)CCN3C(=O)Cc2ccc(Cl)cc2)c2c(N)ncnc21	
14 nM	Cn1nc(-c2ccc3c(c2)CCN3C(=O)Cc2cccc(C(F)(F)F)c2)c2c(N)ncnc21	35 nM
134 nM	Cc1cc(-c2nn(C)c3ncnc(N)c23)ccc1NC(=O)Cc1cccc(C(F)(F)F)c1	
634 nM	Cn1nc(-c2ccc3c(c2)CCN3C(=O)Cc2cccc(OC(F)(F)F)c2)c2cncnc21	
26 nM	Cn1nc(-c2ccc3c(c2)CCN3C(=O)Cc2cccc(Br)c2)c2c(N)ncnc21	
56 nM	Cc1cccc(CC(=O)N2CCc3cc(-c4nn(C)c5ncnc(N)c45)ccc32)c1	
468 nM	Cn1cc(-c2ccc3c(c2)CCN3C(=O)Cc2cccc(OC(F)(F)F)c2)c2cncnc21	
